Laboratory results taken from publication PMC5203969 (Clinical cancer research : an official journal of the …, 2016).
Where two headings read alike, the source gives them in different places. Each block holds one molecule with its values, some of them ahead of it.

Tests used:
[1] = test system: NTRK1 autophosphorylation in NIH-3T3 cells transformed with FLAG-tagged CD74-NTRK1; format: cell-based; settings: 6 hours, western blot
[2] = test system: NTRK1 autophosphorylation in CUTO-3 cells (MPRIP-NTRK1); assay: Western blot of NTRK1 autophosphorylation in CUTO-3 cells; format: cell-based, human; settings: 6 hours, dovitinib at 1000 nM
Method in brief: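 CUTO-3 cells (MPRIP-NTRK1, patient-derived) were treated with inhibitor for 6 hours. They were lysed for 30 min in 0.1% Triton X-100 plus protease inhibitor. Lysates were run on 4–12% Bis-Tris gels and transferred to PVDF. Membranes were blocked in 5% milk, then probed with primary antibody at 1:1,000 and secondary at 1:5,000.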

[3] = test system: Parental Ba/F3 cells; assay: Proliferation of parental Ba/F3 cells grown in the presence of IL-3; format: cell-based, murine; settings: read-out: IC50 Parental Ba/F3
Method in brief: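 Parental Ba/F3 cells are immortalized murine bone-marrow pro-B cells. They were incubated with test compound for 72 hours, and viability was measured by CellTiter Glo. Final DMSO was under 0.5%.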

[4] = test system: F589V CD74-NTRK1; format: cell-based; settings: 293 cells transiently transfected with wild-type and F589V CD74-NTRK1
[5] = test system: CUTO-3 cells; assay: Proliferation of CUTO-3 tumor cells; format: cell-based, human
[6] = test system: HCC78 NSCLC cell line; assay: Proliferation of HCC78 NSCLC cell line; format: cell-based, human
Method in brief: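 HCC-78 cells were obtained from ATCC (STR-authenticated) and passaged under 6 months. Cells were exposed to test compound for 72 hours, and viability was read by CellTiter Glo luminescence.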

[7] = test system: ROS1-rearranged NSCLC; settings: phase II; cited from earlier work
[8] = test system: ROS1 autophosphorylation and ERK in CD74-ROS1 wild-type transformed Ba/F3 cells; assay: Western blot of ROS1; format: cell-based, murine
[9] = test system: ROS1 autophosphorylation and ERK in CD74-ROS1 G2032R transformed Ba/F3 cells; assay: Western blot of ROS1; format: cell-based, murine
[10] = test system: ROS1 autophosphorylation and ERK in CD74-ROS1 L2026M transformed Ba/F3 cells; assay: Western blot of ROS1; format: cell-based, murine
[11] = target: Ba/F3 cells transformed with CD74-ROS1 (wild-type) (Homo sapiens, UniProt P04233+P08922); assay: Proliferation of Ba/F3 cells transformed with CD74-ROS1 wild-type; format: cell-based, murine; settings: peak plasma level obtained through FDA-approved oral dosing
[12] = test system: prostate cancer; settings: cited from earlier work
[13] = test system: RET-rearranged NSCLC; settings: of 3 patients with RET-rearranged NSCLC; cited from earlier work
[14] = test system: medullary thyroid cancer; settings: cited from earlier work
[15] = test system: ROS1-rearranged metastatic lung adenocarcinoma; assay: Treatment of one patient with ROS1-rearranged metastatic lung adenocarcinoma
[16] = observed in clinical trials; cited from earlier work
[17] = Homo sapiens, CUTO-3, read-out: IC50 inhibition of CUTO-3 cells, proliferation
[18] = read-out: IC50 inhibition of CUTO-3 cells, proliferation
[19] = Homo sapiens, HCC78, read-out: IC50 inhibition of the HCC78 NSCLC cell line

Sequence of Ba/F3 cells transformed with CD74-ROS1 (wild-type) (P08922 1883-2347 limits assumed, one chain of several): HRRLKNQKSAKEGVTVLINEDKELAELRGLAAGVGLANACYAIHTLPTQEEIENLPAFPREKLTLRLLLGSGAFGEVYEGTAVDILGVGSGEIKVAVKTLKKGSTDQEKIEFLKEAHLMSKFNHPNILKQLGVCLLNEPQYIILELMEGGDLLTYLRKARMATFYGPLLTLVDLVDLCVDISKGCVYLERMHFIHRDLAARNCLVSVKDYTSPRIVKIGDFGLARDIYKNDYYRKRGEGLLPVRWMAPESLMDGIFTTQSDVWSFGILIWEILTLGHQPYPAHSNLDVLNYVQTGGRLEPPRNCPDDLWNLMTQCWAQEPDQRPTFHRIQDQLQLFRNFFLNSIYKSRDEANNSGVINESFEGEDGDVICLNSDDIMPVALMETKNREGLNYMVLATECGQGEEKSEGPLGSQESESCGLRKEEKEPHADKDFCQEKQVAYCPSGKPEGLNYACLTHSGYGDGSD

Compound: C[C@]12O[C@H](C[C@]1(O)CO)n1c3ccccc3c3c4c(c5c6ccccc6n2c5c31)CNC4=O [lestaurtinib, Lestaurtinib]
inhibition of NTRK1 autophosphorylation [1]: inhibit NTRK1 autophosphorylation
inhibition of NTRK1 autophosphorylation [2]: inhibited NTRK1 autophosphorylation
IC50 ([3]; Mus musculus, BaF3, 72 h): 3400 nM
effect of F589V mutation on inhibition of NTRK1 autophosphorylation [4]: did not affect inhibition of NTRK1 autophosphorylation
IC50 [5, 17]: 3.5 nM
IC50 [5, 18]: 3 nM

IC50 [5, 18]: 34 nM
Compound: Cc1cc(N2CCOCC2)cc2[nH]c(-c3c(NC[C@@H](O)c4cccc(Cl)c4)cc[nH]c3=O)nc12 [BMS-536924]
inhibition of NTRK1 autophosphorylation [1]: inhibit NTRK1 autophosphorylation
inhibition of NTRK1 autophosphorylation [2]: inhibited NTRK1 autophosphorylation
IC50 ([3]; parental Ba/F3 cells, 72 hours): 2750 nM
effect of F589V mutation on inhibition of NTRK1 autophosphorylation [4]: did not affect inhibition of NTRK1 autophosphorylation

IC50 [6, 19]: 750 nM
Compound: CCc1cc2c(cc1N1CCC(N3CCOCC3)CC1)C(C)(C)c1[nH]c3cc(C#N)ccc3c1C2=O [Alectinib]

IC50 [6, 19]: 530 nM
Compound: Cc1cc(Nc2ncc(Cl)c(Nc3ccccc3S(=O)(=O)C(C)C)n2)c(OC(C)C)cc1C1CCNCC1 [Ceritinib]

IC50 [6, 19]: 1600 nM
IC50 ([5]; Homo sapiens, CUTO-3, read-out: IC50 inhibition of CUTO-3 cells): 462 nM
Compound: C[C@@H](Oc1cc(-c2cnn(C3CCNCC3)c2)cnc1N)c1c(Cl)ccc(F)c1Cl [Crizotinib, crizotinib]
progression-free survival [7]: 19.2 month
response rate [7]: 72%
phosphorylation of ROS1 and ERK [8]: inhibits the phosphorylation of ROS1 and ERK

IC50 [6, 19]: 460 nM
Compound: COc1cc2c(Oc3ccc(NC(=O)C4(C(=O)Nc5ccc(F)cc5)CC4)cc3F)ccnc2cc1OCCCN1CCOCC1 [Foretinib, foretinib]
phosphorylation of ROS1 and ERK [8]: a decrease is seen in the phosphorylation of ROS1 and ERK
phosphorylation of ROS1 and ERK [9]: a decrease is seen in the phosphorylation of ROS1 and ERK
phosphorylation of ROS1 and ERK [10]: a decrease is seen in the phosphorylation of ROS1 and ERK

IC50 [6, 19]: 2200 nM
Compound: COc1cc(N2CCC(N3CCN(C)CC3)CC2)ccc1Nc1ncc(Cl)c(Nc2ccccc2P(C)(C)=O)n1 [Brigatinib, brigatinib]
phosphorylation of ROS1 and ERK [8]: inhibits the phosphorylation of ROS1 and ERK
phosphorylation of ROS1 and ERK [9]: less activity seen
phosphorylation of ROS1 and ERK [10]: inhibits the phosphorylation of ROS1 and ERK

Compound: CN1CCN(c2ccc(C(=O)Nc3n[nH]c4ccc(Cc5cc(F)cc(F)c5)cc34)c(NC3CCOCC3)c2)CC1 [Entrectinib, entrectinib]
IC50 [6, 19]: 450 nM
phosphorylation of ROS1 and ERK [8]: only effective at blocking activity of wild-type ROS1 signaling
phosphorylation of ROS1 and ERK [9]: only effective at blocking activity of wild-type ROS1 signaling
phosphorylation of ROS1 and ERK [10]: only effective at blocking activity of wild-type ROS1 signaling

Compound: COc1cc2nccc(Oc3ccc(NC(=O)C4(C(=O)Nc5ccc(F)cc5)CC4)cc3)c2cc1OC [Cabozantinib, cabozantinib]
fold by which inhibitory concentrations are below the peak plasma level [11]: ~ 50 fold
IC50 [6, 19]: 1360 nM
discontinuation rate ([12]; 40 mg group): 18%
rate of dose reduction ([12]; 40 mg group): 31%
discontinuation rate ([12]; 100 mg group): 25%
rate of dose reduction ([12]; 100 mg group): 84%
phosphorylation of ROS1 and ERK [8]: a decrease is seen in the phosphorylation of ROS1 and ERK
patients with a partial response [13]: 2 patients
patients with stable disease [13]: 1 patient
phosphorylation of ROS1 and ERK [9]: a decrease is seen in the phosphorylation of ROS1 and ERK
patients with dose-reductions ([14]; medullary thyroid cancer study): 79%
progression-free survival ([14]; medullary thyroid cancer, vs. 4 months placebo): 11.2 months
patients with doses held ([14]; medullary thyroid cancer): 65%
patients with discontinuation due to adverse events ([14]; phase III thyroid cancer study): 16%
phosphorylation of ROS1 and ERK [10]: a decrease is seen in the phosphorylation of ROS1 and ERK
right lower lobe lesion size on CT ([15]; 4 weeks after initiation of cabozantinib, from 1.7 cm): 1.4 cm
fatigue ([15]; single patient, after approximately 3 weeks on treatment): grade II
palmar-plantar erythrodysesthesia ([15]; single patient, after approximately 3 weeks on treatment, 140 to 80 mg daily): grade III

IC50 [5, 17]: 170 nM
Compound: CN1CCN(c2ccc3nc(-c4c(N)c5c(F)cccc5[nH]c4=O)[nH]c3c2)CC1 [dovitinib, Dovitinib]
inhibition of NTRK1 autophosphorylation [1]: weaker than would be suggested by its IC50 value
inhibition of NTRK1 autophosphorylation [2]: partial inhibition
IC50 ([3]; Mus musculus, BaF3, 72 h): 4200 nM
peak plasma level with oral dosing [16]: 568 nM

Compound: C[C@H]1Oc2cc(cnc2N)-c2c(nn(C)c2C#N)CN(C)C(=O)c2ccc(F)cc21 [PF-06463922]
IC50 ([6]; read-out: IC50 inhibition of the HCC78 NSCLC cell line, proliferation): > 10000 nM
phosphorylation of ROS1 and ERK [8]: inhibited wild-type and L2026M mutant ROS1 autophosphorylation and ERK activation
phosphorylation of ROS1 and ERK [9]: little effect on signaling
phosphorylation of ROS1 and ERK [10]: inhibited wild-type and L2026M mutant ROS1 autophosphorylation and ERK activation
